Laboratory results published in ChEMBL document CHEMBL1926551, “Design, synthesis and in vitro evaluation of novel chroman-4-one, chroman, and 2H-chromene derivatives as human rhinovirus capsid-binding inhibitors” (Bioorg Med Chem, 2011).
Calls of active or inactive are those of the source. The rule behind the calls is not given here.

Key:
[1] = Cytotoxicity against human HeLa cells after 3 days by XTT based ELISA reader; assay type: cell-based; conditions: read-out: TC50
How it was run: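 HeLa cells seeded at 2 × 10^3 cells/well in growth medium (MEM, 8% FCS) with twofold compound dilutions from the maximum soluble concentration, triplicate wells. Matched ethanol controls were run. Plates were held 3 days at 37 °C, 5% CO2, then XTT was added (final 0.15 mg/mL) for 4 h.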

[2] = Cytotoxicity against human HeLa cells after 3 days by microscopic analysis; assay type: cell-based; conditions: read-out: MNCC
How it was run: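 HeLa cells exposed to twofold compound dilutions for 3 days at 37 °C and morphology scored microscopically on day 3. The MNTC is the highest concentration leaving morphology and viability unchanged in 100% of cells.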

rhinovirus A1B [3] = experiment: Antiviral activity against Human rhinovirus 1B infected in human HeLa cells assessed as inhibition of virus induced-plaque formation after 3 days by neutral red-based plaque reduction assay; assay type: functional, organism-based; conditions: Rhinovirus A, 72 h
How it was run: (§1)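 HeLa (Ohio) monolayers infected with virus giving about 100 plaques/well and adsorbed 1 h at 33 °C. The inoculum was removed and cells were overlaid with plaque medium ± fourfold compound dilutions, starting from the maximum non-cytotoxic concentration (MNTC). After 3 days at 33 °C, cells were stained with neutral red (0.2 mg/mL in PBS, pH 7.4) and plaques counted, triplicate wells.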

rhinovirus B14 [4] = experiment: Antiviral activity against Human rhinovirus 14 infected in human HeLa cells assessed as inhibition of virus induced-plaque formation after 3 days by neutral red-based plaque reduction assay; assay type: functional, organism-based; conditions: Rhinovirus B, 72 h
How it was run: (§2)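 HeLa (Ohio) monolayers infected with virus giving about 100 plaques/well and adsorbed 1 h at 33 °C. The inoculum was removed and cells were overlaid with plaque medium ± fourfold compound dilutions, starting from the maximum non-cytotoxic concentration (MNTC). After 3 days at 33 °C, cells were stained with neutral red (0.2 mg/mL in PBS, pH 7.4) and plaques counted, triplicate wells. IC50 came from % plaque reduction vs log dose; where 50% was not reached, % inhibition at the MNTC was reported.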

[5] = Therapeutic index, ratio of TC50 for human HeLa cells to IC50 for Human rhinovirus 14 infected in human HeLa cells; assay type: cell-based; conditions: read-out: TI
How it was run: (§3)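 Therapeutic index calculated as HeLa TC50 (XTT, 3 days) divided by the plaque-reduction IC50 for the respective serotype.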

[6] = Therapeutic index, ratio of TC50 for human HeLa cells to IC50 for Human rhinovirus 1B infected in human HeLa cells; assay type: cell-based; conditions: read-out: TI; how it was run: as §3
rhinovirus B14 [7] = experiment: Antiviral activity against Human rhinovirus 14 infected in human HeLa cells assessed as inhibition of virus induced-plaque formation at 12.5 uM after 3 days by neutral red-based plaque reduction assay; assay type: functional; conditions: Rhinovirus B, 72 h; how it was run: as §2
rhinovirus B14 [8] = experiment: Antiviral activity against Human rhinovirus 14 infected in human HeLa cells assessed as inhibition of virus induced-plaque formation at 25 uM after 3 days by neutral red-based plaque reduction assay; assay type: functional; conditions: Rhinovirus B, 72 h; how it was run: as §1
rhinovirus A1B [9] = experiment: Antiviral activity against Human rhinovirus 1B infected in human HeLa cells assessed as reduction of viral yield at 42 uM treated 4 hrs after viral adsorption measured after 10 hrs by neutral red-based plaque reduction assay; assay type: functional; conditions: Rhinovirus A
rhinovirus A1B [10] = experiment: Antiviral activity against Human rhinovirus 1B infected in human HeLa cells assessed as reduction of viral yield at 42 uM treated 15 mins after viral adsorption measured after 10 hrs by neutral red-based plaque reduction assay; assay type: functional; conditions: Rhinovirus A
rhinovirus A1B [11] = experiment: Antiviral activity against Human rhinovirus 1B infected in human HeLa cells assessed as reduction of viral yield at 42 uM treated together with viral inoculum after 10 hrs by neutral red-based plaque reduction assay; assay type: functional; conditions: Rhinovirus A
How it was run: (§4)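 One-step growth: confluent HeLa monolayers infected with HRV 1B at MOI 5. Virus bound 1 h at 4 °C, then washed thrice with cold PBS; cultures were incubated at 33 °C to 10 h p.i. 42 µM compound was present either during binding only or throughout binding plus replication. Cultures were freeze-thawed three times, clarified, and yield titrated by plaque assay on HeLa.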

rhinovirus A1B [12] = experiment: Antiviral activity against Human rhinovirus 1B infected in human HeLa cells assessed as reduction of viral yield at 42 uM treated 2 hrs after viral adsorption measured after 10 hrs by neutral red-based plaque reduction assay; assay type: functional; conditions: Rhinovirus A
rhinovirus A1B [13] = experiment: Antiviral activity against Human rhinovirus 1B infected in human HeLa cells assessed as reduction of viral yield at 42 uM treated 60 mins after viral adsorption measured after 10 hrs by neutral red-based plaque reduction assay; assay type: functional; conditions: Rhinovirus A
rhinovirus A1B [14] = experiment: Antiviral activity against Human rhinovirus 1B infected in human HeLa cells assessed as reduction of viral yield at 42 uM treated 45 mins after viral adsorption measured after 10 hrs by neutral red-based plaque reduction assay; assay type: functional; conditions: Rhinovirus A
rhinovirus A1B [15] = experiment: Antiviral activity against Human rhinovirus 1B infected in human HeLa cells assessed as reduction of viral yield at 42 uM treated at the end of viral adsorption followed by washout after 6 hrs measured after 10 hrs by neutral red-based plaque reduction assay; assay type: functional; conditions: Rhinovirus A
rhinovirus A1B [16] = experiment: Antiviral activity against Human rhinovirus 1B infected in human HeLa cells assessed as reduction of viral yield at 42 uM treated before viral adsorption measured after 10 hrs by neutral red-based plaque reduction assay; assay type: functional; conditions: Rhinovirus A
rhinovirus A1B [17] = experiment: Antiviral activity against Human rhinovirus 1B in human HeLa cell monolayers assessed as reduction of viral infectivity at 42 uM at 56 degC pre-treated for 1 hr before thermal treatment measured after 20 mins by plaque assay (reference value: 2.9 log PFU/mL); assay type: functional
rhinovirus A1B [18] = experiment: Antiviral activity against Human rhinovirus 1B infected in human HeLa cells assessed as reduction of viral yield at 42 uM at 4 degC treated immediately after viral adsorption after 1 hr by neutral red-based plaque reduction assay; assay type: functional, organism-based
rhinovirus A1B [19] = experiment: Antiviral activity against Human rhinovirus 1B infected in human HeLa cells measured after dilution; assay type: functional, organism-based
How it was run: (§5)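 HRV 1B suspension at high titre incubated ± 42 µM compound for 1 h at 33 °C. It was then serially diluted 10-fold to reach non-inhibitory free compound levels, and infectivity was titrated by plaque assay on HeLa monolayers.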

rhinovirus A1B [20] = experiment: Antiviral activity against Human rhinovirus 1B infected in human HeLa cells assessed as reduction of viral yield at 42 uM treated 6 hrs after viral adsorption measured after 10 hrs by neutral red-based plaque reduction assay; assay type: functional; conditions: Rhinovirus A
rhinovirus A1B [21] = experiment: Antiviral activity against Human rhinovirus 1B infected in human HeLa cells assessed as reduction of viral yield at 42 uM treated at the end of viral adsorption followed by washout after 30 mins to 1 hr measured after 10 hrs by neutral red-based plaque reduction assay; assay type: functional; conditions: Rhinovirus A
rhinovirus A1B [22] = experiment: Antiviral activity against Human rhinovirus 1B assessed as reduction in infectivity titers at 42 uM after 1 hr using HeLa cell monolayers by plaque assay (reference value: 5.33 * 10^6 PFU/mL); assay type: functional; how it was run: as §5
rhinovirus A1B [23] = experiment: Antiviral activity against Human rhinovirus 1B infected in human HeLa cells assessed as reduction of viral yield at 42 uM treated 30 mins after viral adsorption measured after 10 hrs by neutral red-based plaque reduction assay; assay type: functional; conditions: Rhinovirus A
rhinovirus A1B [24] = experiment: Antiviral activity against Human rhinovirus 1B infected in human HeLa cells assessed as reduction of viral yield at 42 uM treated at the end of viral adsorption measured after 10 hrs by neutral red-based plaque reduction assay; assay type: functional, organism-based; conditions: TDE = time-dependent effect
rhinovirus A1B [25] = experiment: Antiviral activity against Human rhinovirus 1B in human HeLa cell monolayers assessed as reduction of viral infectivity at 42 uM at pH 5 pre-treated for 1 hr before mild acid treatment measured after 30 mins by plaque assay (reference value: 3.8 log PFU/mL); assay type: functional
rhinovirus A1B [26] = experiment: Antiviral activity against Human rhinovirus 1B infected in human HeLa cells assessed as reduction of viral yield at 42 uM treated during viral adsorption measured after 10 hrs by neutral red-based plaque reduction assay; assay type: functional; conditions: Rhinovirus A; how it was run: as §4
[27] = Ratio of IC50 for Human rhinovirus 1B to IC50 for Human rhinovirus 14; assay type: functional

Structure (SMILES) | CC50 at 72 h [1] [µM] | MNTC at 72 h [2] [µM] | IC50 (rhinovirus A1B [3]) [µM] | IC50 (rhinovirus B14 [4]) [µM] | selectivity ratio [5] | selectivity ratio [6] | other results
Clc1ccc(C/C=C/C2=Cc3ccccc3OC2)cc1 | 100 | 50 | 3.61 | 45.1 | 2.22 | 27.7 | 
Clc1ccc(/C=C/C=C2\COc3ccc(Cl)cc3C2)cc1 | 25 | 12.5 | 11.5 | 8.27 | 3.02 | 2.18 | 
O=C1/C(=C/C#Cc2ccccc2)COc2ccccc21 | 50 | 25 | 9.3 | 20 | 2.5 | 5.38 | 
O=C1/C(=C/C=C/c2ccccc2)COc2ccccc21 | 25 | 12.5 | 0.85 |  |  | 29.4 | inhibition at 12.5 µM (rhinovirus B14 [7]): 7.2%
O=C1/C(=C/C#Cc2ccccc2)COc2ccc(Cl)cc21 | 75 | 50 | 7.89 | 30.4 | 2.47 | 9.51 | 
C1=C(/C=C/Cc2ccccc2)COc2ccccc21 | 75 | 50 | 13.6 | 11.1 | 6.76 | 5.52 | 
C(/C=C/c1ccccc1)=C1/COc2ccccc2C1 | 100 | 50 | 0.99 | 47.6 | 2.1 | 101 | 
O=C1/C(=C/C=C/c2ccccc2)COc2ccc(F)cc21 | 50 | 25 | 4.98 | 17 | 2.94 | 10 | 
O=C1/C(=C/C=C/c2ccccc2)COc2ccc(Cl)cc21 | 50 | 25 | 0.99 |  |  | 50.5 | inhibition at 25 µM (rhinovirus B14 [8]): 48.6%
O=C1/C(=C/C=C/c2ccc(Cl)cc2)COc2ccccc21 | 50 | 25 | 2.54 |  |  | 19.7 | inhibition at 25 µM (rhinovirus B14 [8]): 17.1%
Clc1ccc(C/C=C/C2=Cc3cc(Cl)ccc3OC2)cc1 | 100 | 25 | 9.73 |  |  | 10.3 | inhibition at 25 µM (rhinovirus B14 [8]): 27%
Clc1ccc2c(c1)C/C(=C/C=C/c1ccccc1)CO2 | 50 | 25 | 2.79 |  |  | 17.9 | inhibition at 25 µM (rhinovirus B14 [8]): 30.3%
Clc1ccc2c(c1)C=C(/C=C/Cc1ccccc1)CO2 | 25 | 12.5 | 0.42 |  |  | 59.5 | inhibition at 42 µM (rhinovirus A1B [9]): 12%; inhibition at 42 µM (rhinovirus A1B [10]): > 80%; inhibition at 42 µM (rhinovirus A1B [11]): 88.5%; inhibition at 42 µM (rhinovirus A1B [12]): 31%; inhibition at 42 µM (rhinovirus A1B [13]): > 80%; inhibition at 42 µM (rhinovirus A1B [14]): > 80%; inhibition at 42 µM (rhinovirus A1B [15]): 93%; inhibition at 42 µM (rhinovirus A1B [16]): 6%; log10PFU/ml (rhinovirus A1B [17]): 1.8; inhibition (rhinovirus A1B [18]): Active; Activity (rhinovirus A1B [19]): inactive; inhibition at 42 µM (rhinovirus A1B [20]): 1%; inhibition at 42 µM (rhinovirus A1B [21]): 35%; PFU/ml (rhinovirus A1B [22]): 5110000; inhibition at 12.5 µM (rhinovirus B14 [7]): 23%; inhibition at 42 µM (rhinovirus A1B [23]): > 80%; inhibition (rhinovirus A1B [24]): tde; log10PFU/ml (rhinovirus A1B [25]): 2.8; inhibition at 42 µM (rhinovirus A1B [26]): 16%
Clc1ccc(/C=C/C=C2\COc3ccccc3C2)cc1 | 50 | 25 | 1.39 | 6.02 | 8.31 | 36 | 
Fc1ccc2c(c1)C/C(=C/C=C/c1ccccc1)CO2 | 75 | 50 | 5.57 | 36.5 | 2.05 | 13.5 | 
O=C1/C(=C/C=C/c2ccc(Cl)cc2)COc2ccc(Cl)cc21 | 25 | 12.5 | 3.35 | 1.42 | 17.6 | 7.46 | Ratio IC50 [27]: 2
